In ChEMBL document CHEMBL1126046, “Geiparvarin analogues. 3. Synthesis and cytostatic activity of 3(2H)-furanone and 4,5-dihydro-3(2H)-furanone congeners of geiparvarin, containing a geraniol-like fragment in the side chain” (J Med Chem, 1992) one finds IC50 data, which are given here for 13 compounds.

The nature of experiment [1]: Inhibitory effect on the proliferation of human T-lymphoblast molt/4F cells. In kind it is functional. A digest of the protocol:
(§1)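 7.5 × 10^4 cells in growth medium were exposed in microplate wells to a range of compound concentrations. Proliferation ran 72 h at 37 °C under humidified, CO2-controlled conditions, followed by Coulter counter cell counts. IC50 is the compound concentration giving 50% inhibition of proliferation.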

Experiment [2] is described as follows: Inhibitory effect on the proliferation of murine mammary carcinoma FM3A cells. In kind it is functional, cell-based. Conditions: Mus musculus. A digest of the protocol: (§2)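 5 × 10^4 cells were suspended in growth medium in microplate wells with varying concentrations of compound. They grew for 48 h at 37 °C in a humidified CO2-controlled atmosphere and were then counted in a Coulter counter. IC50 is the concentration inhibiting cell proliferation by 50%.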

In experiment [3] the test system is L1210. In words: Inhibitory effect on the proliferation of murine leukemia L1210 cells. Conditions: Mus musculus. It is filed as functional, cell-based. An outline of the steps: as §2
The test system of experiment [4] is MT4. Briefly: Inhibitory effect on the proliferation of human T-lymphocyte MT-4 cells. It is filed as functional, cell-based. An outline of the steps:
(§3)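 MT-4 cells (7.5 × 10^4 per well) in growth medium were incubated with graded compound concentrations for 120 h at 37 °C in a humidified CO2 atmosphere. Cell viability was assessed by trypan blue dye exclusion. IC50 is the concentration required for 50% inhibition of proliferation.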

The test system of experiment [5] is Raji. In words: Inhibitory effect on the proliferation of human B-lymphoblast Raji cells. It is filed as functional, cell-based. A digest of the protocol:
as §1

A short description of experiment [6]: Inhibitory effect on the proliferation of T-lymphoblast molt/4F cells. In kind it is functional. Conditions: Homo sapiens. An outline of the steps: as §1
The subject of experiment [7] is L1210. Briefly: Inhibitory effect on the proliferation of murine leukemia L1210 cells. It is filed as functional, cell-based. Conditions: Mus musculus. An outline of the steps: as §2
Experiment [8] concerns MT4. Briefly: Inhibitory effect on the proliferation of human T-lymphocyte MT-4 cells. It is filed as functional, cell-based. An outline of the steps: as §3
Experiment [9] deals with Raji. In words: Inhibitory effect on the proliferation of human B-lymphoblast Raji cells. In kind it is functional, cell-based. A digest of the protocol: as §1

Values after ≈ are worked out from the molar mass of the structure shown.

What is called IC50 is the concentration needed to halve the response being measured. A low value points to inhibition by little substance. In the case of `C/C(=C\COc1ccccc1)CC/C=C(\C)C1CC(=O)C(C)(C)O1` (stereo not given), the concentration for half-maximal inhibition (IC50) was determined as 27.6 µg/mL (≈ 84 µM) in experiment [1]; 59 µg/mL (≈ 180 µM) in [2]; 64 µg/mL (≈ 195 µM) in [3]; 43.1 µg/mL (≈ 131 µM) in experiment [4]; 50.7 µg/mL (≈ 154 µM) in [5].

As to `C/C(=C\COc1ccc2ccc(=O)oc2c1)CC/C=C(\C)C1CC(=O)C(C)(C)O1` (stereo not given), the IC50 in [6] was 24.2 µg/mL (≈ 61 µM); in experiment [2], 54.2 µg/mL (≈ 137 µM); in [7] it was 64.5 µg/mL (≈ 163 µM); in [8], 42.9 µg/mL (≈ 108 µM); in [9], 50.7 µg/mL (≈ 128 µM).

With `COc1cccc(OC/C=C(\C)CC/C=C(\C)C2CC(=O)C(C)(C)O2)c1` (stereo not given), the IC50 amounted to 33.8 µg/mL (≈ 94.3 µM) in [1]; 68.7 µg/mL (≈ 192 µM) in [2]; 66.5 µg/mL (≈ 186 µM) in experiment [3]; 51.5 µg/mL (≈ 144 µM) in [4]; 50 µg/mL (≈ 139 µM) in experiment [5].

`C/C(=C\COc1ccc2ccccc2c1)CC/C=C(\C)C1=CC(=O)C(C)(C)O1`: the IC50 came out at 51.6 µg/mL (≈ 137 µM) in [1]; 56.4 µg/mL (≈ 150 µM) in [2]; 47.4 µg/mL (≈ 126 µM) in experiment [7]; 38.6 µg/mL (≈ 103 µM) in [8]; 63.2 µg/mL (≈ 168 µM) in experiment [9].

In the case of `C/C(=C\COc1ccc2ccc(=O)oc2c1)CC/C=C(\C)C1=CC(=O)C(C)(C)O1`, the IC50 in experiment [6] turned out to be 28.5 µg/mL (≈ 72.2 µM); in experiment [2], 53.7 µg/mL (≈ 136 µM); in experiment [7] it was 39.7 µg/mL (≈ 101 µM); in experiment [8], 15.6 µg/mL (≈ 39.5 µM); in experiment [9], 25.2 µg/mL (≈ 63.9 µM).

Take `COc1cccc(OC/C=C(\C)CC/C=C(\C)C2=CC(=O)C(C)(C)O2)c1`: the IC50 was 35.9 µg/mL (≈ 101 µM) in experiment [1]; 45.9 µg/mL (≈ 129 µM) in [2]; 36.3 µg/mL (≈ 102 µM) in experiment [3]; 34 µg/mL (≈ 95.4 µM) in [4]; 45.8 µg/mL (≈ 128 µM) in [5].

`C/C(=C\COc1c(Cl)cccc1Cl)CC/C=C(\C)C1=CC(=O)C(C)(C)O1`: the IC50 in experiment [1] is 27.4 µg/mL (≈ 69.3 µM); in experiment [2], 35.3 µg/mL (≈ 89.3 µM); in [3], 30.7 µg/mL (≈ 77.7 µM); in experiment [4] it was 15.5 µg/mL (≈ 39.2 µM); in experiment [5], 26.2 µg/mL (≈ 66.3 µM).

For the compound `C/C(=C\COc1ccc2ccc(=O)oc2c1)C1=CC(=O)C(C)(C)O1` [GEIPARVARIN], the IC50 in [6] worked out at 7.92 µg/mL (≈ 24.3 µM); in [2], 7.87 µg/mL (≈ 24.1 µM); in [7], 5.31 µg/mL (≈ 16.3 µM); in experiment [8], 1.64 µg/mL (≈ 5.03 µM); in experiment [9], 8.25 µg/mL (≈ 25.3 µM).

Turning to `C/C(=C\COc1ccccc1)CC/C=C(\C)C1=CC(=O)C(C)(C)O1`, the IC50 stood at 35.2 µg/mL (≈ 108 µM) in experiment [1]; 44.2 µg/mL (≈ 135 µM) in [2]; 38.7 µg/mL (≈ 119 µM) in experiment [7]; 29.4 µg/mL (≈ 90.1 µM) in experiment [4]; 40.3 µg/mL (≈ 123 µM) in experiment [9].

Regarding `C/C(=C\COc1ccc2ccc(=O)oc2c1)C1CC(=O)C(C)(C)O1` (stereo not given), the IC50 in [6] was 97.5 µg/mL (≈ 297 µM); in experiment [2], 215 µg/mL (≈ 655 µM); in experiment [7] it was 211 µg/mL (≈ 643 µM); in experiment [8], 107 µg/mL (≈ 326 µM); in [9] it was 226 µg/mL (≈ 688 µM).

Take `C/C(=C\COc1c(Cl)cccc1Cl)CC/C=C(\C)C1CC(=O)C(C)(C)O1` (stereo not given): the IC50 in [1] is 50.5 µg/mL (≈ 127 µM); in experiment [2], 51.2 µg/mL (≈ 129 µM); in experiment [3], 58 µg/mL (≈ 146 µM); in experiment [4], 32.5 µg/mL (≈ 81.8 µM); in [9] it was 59.9 µg/mL (≈ 151 µM).

In the case of `C/C(=C\COc1ccc2ccccc2c1)CC/C=C(\C)C1CC(=O)C(C)(C)O1` (stereo not given), the IC50 came out at 26.9 µg/mL (≈ 71.1 µM) in experiment [1]; 38.4 µg/mL (≈ 101 µM) in experiment [2]; 24.9 µg/mL (≈ 65.8 µM) in [7]; 48.8 µg/mL (≈ 129 µM) in experiment [8]; 47.9 µg/mL (≈ 127 µM) in [9].

For the compound `COc1ccc(OC/C=C(\C)CC/C=C(\C)C2=CC(=O)C(C)(C)O2)cc1`, the IC50 was 38.6 µg/mL (≈ 108 µM) in experiment [1]; 43.8 µg/mL (≈ 123 µM) in experiment [2]; 40.2 µg/mL (≈ 113 µM) in experiment [3]; 33.9 µg/mL (≈ 95.1 µM) in [4]; 43 µg/mL (≈ 121 µM) in experiment [5].
